Assay results reported in publication PMC3263826 (ACS medicinal chemistry letters, 2011).

Columns and labels:
rat MAO A = target: T1, rat MAO A (Rattus norvegicus, UniProt P21396); test: Inhibition of purified recombinant rat MAO A; format: biochemical; conditions: accessible concentration range (~100 μM)
T1 sequence (P21396 1-526): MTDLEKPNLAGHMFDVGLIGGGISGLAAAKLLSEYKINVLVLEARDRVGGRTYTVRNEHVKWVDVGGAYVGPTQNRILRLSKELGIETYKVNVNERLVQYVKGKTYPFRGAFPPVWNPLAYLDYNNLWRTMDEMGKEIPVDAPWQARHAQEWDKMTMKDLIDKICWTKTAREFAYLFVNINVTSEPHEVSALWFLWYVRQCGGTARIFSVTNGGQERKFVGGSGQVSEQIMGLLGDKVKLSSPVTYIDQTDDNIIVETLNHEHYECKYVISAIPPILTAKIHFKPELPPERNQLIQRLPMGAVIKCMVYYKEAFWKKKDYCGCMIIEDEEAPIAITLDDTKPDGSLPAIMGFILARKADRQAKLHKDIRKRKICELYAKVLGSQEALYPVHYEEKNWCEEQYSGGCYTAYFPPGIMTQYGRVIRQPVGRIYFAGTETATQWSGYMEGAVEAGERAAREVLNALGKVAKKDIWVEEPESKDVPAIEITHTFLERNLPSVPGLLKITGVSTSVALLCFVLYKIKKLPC

[1] = system: MPTP-mouse model for Parkinson's disease; conditions: cited from earlier work
[2] = cited from earlier work
human MAO A = target: T2, human MAO A (Homo sapiens, UniProt P21397); test: Inhibition of purified recombinant human MAO A; format: biochemical; conditions: for inhibition pattern with MAO A: species not given
T2 sequence (P21397 1-527): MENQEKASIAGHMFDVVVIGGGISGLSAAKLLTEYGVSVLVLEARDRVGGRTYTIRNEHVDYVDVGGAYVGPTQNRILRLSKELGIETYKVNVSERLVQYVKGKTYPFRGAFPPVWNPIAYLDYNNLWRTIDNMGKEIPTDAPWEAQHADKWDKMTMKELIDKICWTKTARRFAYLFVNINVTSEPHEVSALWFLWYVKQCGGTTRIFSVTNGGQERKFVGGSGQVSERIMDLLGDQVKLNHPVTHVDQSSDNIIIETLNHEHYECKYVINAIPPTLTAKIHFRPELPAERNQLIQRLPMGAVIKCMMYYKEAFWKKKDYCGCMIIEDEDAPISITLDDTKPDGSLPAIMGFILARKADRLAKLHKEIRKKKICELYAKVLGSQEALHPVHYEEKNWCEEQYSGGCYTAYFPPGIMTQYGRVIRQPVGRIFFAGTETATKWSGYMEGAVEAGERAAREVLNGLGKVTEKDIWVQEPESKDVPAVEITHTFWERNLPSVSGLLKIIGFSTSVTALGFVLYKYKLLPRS

human MAO B = target: T3, human MAO B (Homo sapiens, UniProt P27338); test: Inhibition of purified recombinant human MAO B; format: biochemical; conditions: for inhibition pattern with MAO B: species not given
T3 sequence (P27338 1-520): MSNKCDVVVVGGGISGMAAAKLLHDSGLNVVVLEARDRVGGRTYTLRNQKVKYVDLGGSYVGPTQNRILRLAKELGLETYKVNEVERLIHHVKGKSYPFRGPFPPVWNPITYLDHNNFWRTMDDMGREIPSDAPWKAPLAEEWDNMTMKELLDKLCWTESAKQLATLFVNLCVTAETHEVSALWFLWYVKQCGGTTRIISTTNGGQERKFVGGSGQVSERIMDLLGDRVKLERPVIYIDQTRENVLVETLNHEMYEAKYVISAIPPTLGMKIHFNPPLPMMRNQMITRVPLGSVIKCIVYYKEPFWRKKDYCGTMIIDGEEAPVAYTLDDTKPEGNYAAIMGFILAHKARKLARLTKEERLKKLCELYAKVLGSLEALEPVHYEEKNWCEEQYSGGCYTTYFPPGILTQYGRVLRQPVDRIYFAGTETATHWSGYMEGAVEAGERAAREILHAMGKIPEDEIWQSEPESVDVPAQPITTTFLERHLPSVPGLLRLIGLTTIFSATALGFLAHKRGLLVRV

[3] = target: human histone demethylase LSD1 (Homo sapiens, UniProt O60341); test: Inhibition of human histone demethylase LSD1; format: biochemical; conditions: concentrations up to 100 μM
Method in brief: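 Enzyme is recombinant human LSD1 purified as a complex with CoREST. Test compound was assayed at concentrations up to 100 μM.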

| SMILES | inhibitory activity against rat MAO A (rat MAO A) | neuroprotection in MPTP-mouse model [1] | brain (therapeutic neuroprotective) concentration ([2]; monkey, in vivo) | plasma concentration ([2]; monkeys with induced symptoms characteristic of Parkinson's disease) | inhibitory activity against human MAO A (human MAO A; accessible concentration range (~100 μM)) | inhibition pattern with MAO B (human MAO B) | inhibition of LSD1 [3] | inhibition pattern with MAO A (human MAO A) | substrate of MAO A (human MAO A; time course of hours) | substrate of MAO B (human MAO B; time course of hours) |
| --- | --- | --- | --- | --- | --- | --- | --- | --- | --- | --- |
| CCc1ccc(CCOc2ccc(CC3SC(=O)NC3=O)cc2)nc1 (centres unmarked) [Pioglitazone, pioglitazone] | does not exhibit any inhibitory activity | effective neuroprotectant | ~ 0.14 μM | ~ 4.9 μM | does not exhibit any inhibitory activity | competitively | No inhibition |  |  |  |
| CN(CCOc1ccc(CC2SC(=O)NC2=O)cc1)c1ccccn1 (centres unmarked) [Rosiglitazone, rosiglitazone] |  |  |  |  |  | competitively | No inhibition | competitively | very slow substrate | very slow substrate |
| Cc1c(C)c2c(c(C)c1O)CCC(C)(COc1ccc(CC3SC(=O)NC3=O)cc1)O2 (centres unmarked) [Troglitazone, troglitazone] |  |  |  |  |  | non-competitive |  | non-competitive |  |  |
